Calls of active or inactive are those of the source. The calls are words filed in the database; no cut-off is given here.
Key:
[1] = target: T1, Alpha-1D adrenergic receptor (Homo sapiens, UniProt P25100); assay: Displacement of [3H]-Prazosin from human alpha-1D adrenergic receptor transfected in CHO cell membranes after 2 hrs by microplate scintillation counting analysis
T1 sequence (P25100 whole entry): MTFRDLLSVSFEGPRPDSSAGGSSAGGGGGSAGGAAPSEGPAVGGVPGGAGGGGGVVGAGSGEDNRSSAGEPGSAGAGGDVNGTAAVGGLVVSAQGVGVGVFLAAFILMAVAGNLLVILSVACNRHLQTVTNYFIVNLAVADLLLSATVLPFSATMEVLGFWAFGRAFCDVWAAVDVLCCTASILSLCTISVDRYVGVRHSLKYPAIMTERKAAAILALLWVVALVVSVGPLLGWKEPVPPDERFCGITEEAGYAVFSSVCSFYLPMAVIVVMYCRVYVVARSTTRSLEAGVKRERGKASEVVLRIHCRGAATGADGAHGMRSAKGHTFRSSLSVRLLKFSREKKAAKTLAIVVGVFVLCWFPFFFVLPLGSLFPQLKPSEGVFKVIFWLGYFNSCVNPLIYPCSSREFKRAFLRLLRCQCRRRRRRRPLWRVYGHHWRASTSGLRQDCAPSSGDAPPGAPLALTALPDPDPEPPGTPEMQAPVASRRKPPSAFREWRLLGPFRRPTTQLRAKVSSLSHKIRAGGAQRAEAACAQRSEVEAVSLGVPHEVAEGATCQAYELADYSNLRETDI
Procedure, shortened: (§1)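 Radioligand competition binding used [3H]prazosin on membranes from CHO cells transfected with human cloned α1A-, α1B- or α1D-adrenoceptors.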

[2] = Cytotoxicity against HEK293A cells transfected with alpha-1A adrenergic receptor assessed as cell viability by sulforhodamine B assay; format: cell-based; conditions: Homo sapiens, HEK293-A
Procedure, shortened: (§2)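 Standard sulforhodamine B colorimetric assay in HEK293A cells stably transfected with α1A-AR or α1D-AR.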

[3] = Cytotoxicity against HEK293A cells transfected with alpha-1D adrenergic receptor assessed as cell viability by sulforhodamine B assay; format: cell-based; conditions: Homo sapiens, HEK293-A; procedure, shortened: as §2
[4] = target: T2, Alpha-1A adrenergic receptor (Homo sapiens) (UniProt P35348); assay: Binding affinity to alpha-1A adrenergic receptor (unknown origin) transfected in HEK293A cells at 15 nM measured 5 mins post wash out by DiD dye-based confocal microscopic analysis; format: cell-based; conditions: HEK293-A
T2 sequence (whole entry): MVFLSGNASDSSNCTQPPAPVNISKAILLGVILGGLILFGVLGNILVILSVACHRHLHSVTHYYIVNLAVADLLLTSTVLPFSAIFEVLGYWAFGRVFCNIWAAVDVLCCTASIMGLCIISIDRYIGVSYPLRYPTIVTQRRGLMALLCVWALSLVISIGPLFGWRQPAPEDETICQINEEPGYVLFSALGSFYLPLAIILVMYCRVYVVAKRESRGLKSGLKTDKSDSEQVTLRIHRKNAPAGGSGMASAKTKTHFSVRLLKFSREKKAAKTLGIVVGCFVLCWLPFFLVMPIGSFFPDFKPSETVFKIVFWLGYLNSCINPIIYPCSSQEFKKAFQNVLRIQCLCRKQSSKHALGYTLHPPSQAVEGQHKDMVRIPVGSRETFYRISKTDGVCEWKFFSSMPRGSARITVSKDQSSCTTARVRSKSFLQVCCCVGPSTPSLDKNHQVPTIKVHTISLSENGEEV
Procedure, shortened: (§3)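 HEK293A cells stably transfected with α1A-AR or α1D-AR, or untransfected HEK293A cells, were incubated with the probe at 15 nM plus the membrane dye DiD for 5 min at 37 °C. Cells were washed immediately and imaged by confocal fluorescence microscopy at identical exposure times.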

[5] = target: T3, Alpha-1D adrenergic receptor (Homo sapiens) (UniProt P25100); assay: Binding affinity to alpha-1D adrenergic receptor (unknown origin) transfected in HEK293A cells at 15 nM measured 5 mins post wash out by DiD dye-based confocal microscopic analysis; format: cell-based; conditions: HEK293-A; procedure, shortened: as §3
T3 sequence (whole entry): T1 sequence (P25100 whole entry)

[6] = target: T2, Alpha-1A adrenergic receptor (Homo sapiens); assay: Binding affinity to alpha-1A adrenergic receptor (unknown origin) transfected in HEK293A cells at 15 nM measured 5 mins post wash out by DiD dye-based confocal microscopic analysis in presence of alpha1 adrenergic receptor antagonist tamsulosin; format: cell-based; conditions: HEK293-A
Procedure, shortened: (§4)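 α1A-AR- or α1D-AR-transfected HEK293A cells were incubated with the probe at 15 nM, DiD and tamsulosin at 300 nM as competitor for 5 min at 37 °C. Cells were washed immediately and imaged by confocal microscopy at identical exposure.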

[7] = target: T3, Alpha-1D adrenergic receptor (Homo sapiens); assay: Binding affinity to alpha-1D adrenergic receptor (unknown origin) transfected in HEK293A cells at 15 nM measured 5 mins post wash out by DiD dye-based confocal microscopic analysis in presence of alpha1 adrenergic receptor antagonist tamsulosin; format: cell-based; conditions: HEK293-A; procedure, shortened: as §4
[8] = Drug uptake in HEK293A cells at 15 nM measured 5 mins post wash out by DiD dye-based confocal microscopic analysis; format: ADME, cell-based; conditions: human, hek293-a, 0.015 µM; procedure, shortened: as §3
[9] = target: T4, Alpha-1A adrenergic receptor (Homo sapiens, UniProt P35348); assay: Displacement of [3H]-Prazosin from human alpha-1A adrenergic receptor transfected in CHO cell membranes after 2 hrs by microplate scintillation counting analysis; procedure, shortened: as §1
T4 sequence (P35348 whole entry): T2 sequence (whole entry)

[10] = target: T5, Alpha-1B adrenergic receptor (Homo sapiens, UniProt P35368); assay: Displacement of [3H]-Prazosin from human alpha-1B adrenergic receptor transfected in CHO cell membranes after 2 hrs by microplate scintillation counting analysis; procedure, shortened: as §1
T5 sequence (P35368 whole entry): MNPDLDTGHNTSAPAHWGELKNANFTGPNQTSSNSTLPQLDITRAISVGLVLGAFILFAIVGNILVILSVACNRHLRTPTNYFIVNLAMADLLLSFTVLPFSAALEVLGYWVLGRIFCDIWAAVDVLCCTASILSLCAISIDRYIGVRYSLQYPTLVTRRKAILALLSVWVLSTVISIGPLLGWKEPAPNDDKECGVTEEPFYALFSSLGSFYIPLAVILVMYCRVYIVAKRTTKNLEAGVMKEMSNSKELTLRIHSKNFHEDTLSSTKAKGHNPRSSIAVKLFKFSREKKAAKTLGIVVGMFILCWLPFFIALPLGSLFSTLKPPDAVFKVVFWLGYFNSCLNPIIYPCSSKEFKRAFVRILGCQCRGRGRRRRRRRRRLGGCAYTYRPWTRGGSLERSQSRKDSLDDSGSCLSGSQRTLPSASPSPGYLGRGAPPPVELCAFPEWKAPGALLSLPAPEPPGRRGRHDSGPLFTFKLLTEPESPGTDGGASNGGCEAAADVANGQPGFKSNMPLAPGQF

[11] = Drug uptake in plasma membrane of HEK293A cells transfected with alpha-1A adrenergic receptor at 50 nM measured 5 mins post wash out by DiD dye-based confocal microscopic analysis; format: ADME; conditions: human, hek293-a, 0.05 µM
Procedure, shortened: (§5)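 α1A-AR- or α1D-AR-transfected HEK293A cells, or untransfected HEK293A cells as the receptor-free control, were incubated with the probe plus DiD (red, colocalization) for 5 min at 37 °C. Probe signal was compared with the DiD-stained surface for subcellular localization by fluorescence microscopy.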

[12] = Drug uptake in cytoplasm of HEK293A cells transfected with alpha-1D adrenergic receptor at 50 nM measured 5 mins post wash out by DiD dye-based confocal microscopic analysis; format: ADME, cell-based; conditions: human, hek293-a, 0.05 µM; procedure, shortened: as §5
[13] = Drug uptake in plasma membrane of HEK293A cells transfected with alpha-1D adrenergic receptor at 50 nM measured 5 mins post wash out by DiD dye-based confocal microscopic analysis; format: ADME, cell membranes; conditions: human, hek293-a, 0.05 µM; procedure, shortened: as §5
[14] = target: T2, Alpha-1A adrenergic receptor (Homo sapiens); assay: Binding affinity to alpha-1A adrenergic receptor (unknown origin) transfected in HEK293A cells at 50 nM after 5 mins by DiD dye-based confocal microscopic analysis; format: cell-based; conditions: HEK293-A; procedure, shortened: as §5
[15] = target: T3, Alpha-1D adrenergic receptor (Homo sapiens); assay: Binding affinity to alpha-1D adrenergic receptor (unknown origin) transfected in HEK293A cells at 50 nM after 5 mins by DiD dye-based confocal microscopic analysis; format: cell-based; conditions: HEK293-A; procedure, shortened: as §5
[16] = target: T2, Alpha-1A adrenergic receptor (Homo sapiens); assay: Binding affinity to alpha-1A adrenergic receptor (unknown origin) transfected in HEK293A cells at 50 nM after 5 mins by DiD dye-based confocal microscopic analysis in presence of alpha1 adrenergic receptor antagonist tamsulosin; format: cell-based; conditions: HEK293-A
Procedure, shortened: (§6)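 Transfected HEK293A cells expressing α1A-AR or α1D-AR were incubated with the probe, DiD and tamsulosin as competing α1-AR antagonist for 5 min at 37 °C. Fluorescence labelling was imaged by confocal microscopy.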

[17] = target: T3, Alpha-1D adrenergic receptor (Homo sapiens); assay: Binding affinity to alpha-1D adrenergic receptor (unknown origin) transfected in HEK293A cells at 50 nM after 5 mins by DiD dye-based confocal microscopic analysis in presence of alpha1 adrenergic receptor antagonist tamsulosin; format: cell-based; conditions: HEK293-A; procedure, shortened: as §6
[18] = Drug uptake in HEK293A cells at 50 nM after 5 mins by DiD dye-based confocal microscopic analysis; format: ADME, cell-based; conditions: human, hek293-a, 0.05 µM; procedure, shortened: as §5
[19] = target: T6, Adrenergic receptor alpha-1 (Homo sapiens) (UniProt P35348+P25100+P35368); assay: Binding affinity to alpha-1 adrenergic receptor in human PC3 cells at 1 uM measured 30 mins post wash out by fluorescence assay; format: cell-based; conditions: PC-3
Procedure, shortened: (§7)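 PC-3 or HepG2 cells were incubated with the probe at 1 μM for 30 min at 37 °C, then washed immediately. Labelling was imaged by fluorescence microscopy, with background adjusted.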

HepG2 = assay: Drug uptake in human HepG2 cells expressing low level of alpha-1 adrenergic receptor at 1 uM measured 30 mins post wash out by fluorescence assay; format: ADME, cell-based; conditions: hepg2, 0.5 h; procedure, shortened: as §7
[20] = target: T6, Adrenergic receptor alpha-1 (Homo sapiens); assay: Binding affinity to alpha-1 adrenergic receptor in human PC3 cells at 1 uM measured 30 mins post wash out by fluorescence assay in presence of doxazosin; format: cell-based; conditions: PC-3
Procedure, shortened: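 PC-3 cells were co-incubated with the probe at 1 μM and doxazosin at 10 μM for 30 min at 37 °C, then washed immediately. Displacement of labelling was imaged by fluorescence microscopy.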

COc1cc2nc(N3CCN(C(=O)c4cc5ccc(O)cc5oc4=O)CC3)nc(N)c2cc1OC
IC50 [1]: < 5 nM | IC50 [2]: > 100000 nM | IC50 [3]: > 100000 nM | Activity [4]: Active | Activity [5]: Active | Activity [6]: inactive | Activity [7]: inactive | Drug uptake [8]: Active | IC50 [9]: 3.9 nM | Ki [9]: 2.1 nM | IC50 [10]: < 5 nM | Drug uptake [11]: Active | Drug uptake [12]: Active | Drug uptake [13]: Active

COc1cc2nc(N3CCN(C(=S)Nc4ccc(-c5c6ccc(=O)cc-6oc6cc(O)ccc56)c(C(=O)O)c4)CC3)nc(N)c2cc1OC
IC50 [1]: 34 nM | Ki [1]: 20.7 nM | IC50 [2]: > 100000 nM | IC50 [3]: > 100000 nM | Activity [14]: Active | Activity [15]: Active | Activity [16]: inactive | Activity [17]: inactive | Drug uptake [18]: Active | IC50 [9]: 8.8 nM | Ki [9]: 4.7 nM | IC50 [10]: 16.3 nM | Ki [10]: 7.3 nM | Activity [19]: Active | Drug uptake (HepG2): Active | Activity [20]: inactive

COc1cc2nc(N3CCN(C(=O)C4COc5ccccc5O4)CC3)nc(N)c2cc1OC (configuration not stated) [DOXAZOSIN]
IC50 [2]: 19000 nM | IC50 [3]: 22000 nM

Source: ChEMBL document CHEMBL3580589, “Discovery of Quinazoline-Based Fluorescent Probes to α1-Adrenergic Receptors” (ACS Med Chem Lett, 2015)
